In ChEMBL document CHEMBL4765413, “Discovery of novel anti-angiogenesis agents. Part 11: Development of PROTACs based on active molecules with potency of promoting vascular normalization” (Eur J Med Chem, 2020):

What was measured:
EA.hy 926 [1] = experiment: Antiangiogenic activity in human EA.hy 926 cells measured after 24 hrs by MTT assay; settings: EA.hy 926, 24 h
[2] = molecular target: Vascular endothelial growth factor receptor 2 (Homo sapiens, UniProt P35968); experiment: Inhibition of recombinant human N-terminal GST-tagged VEGFR2 (789 to end residues) expressed in baculovirus infected Sf9 insect cells using Poly (4:1 Glu, Tyr) as substrate incubated for 1 hr by ADP-Glo luminescent assay
[3] = molecular target: T1, von Hippel-Lindau disease tumor suppressor/Vascular endothelial growth factor receptor 2 (Homo sapiens) (UniProt P35968+P40337); experiment: Protac activity at VHL/VEGFR2 in human EA.hy 926 cells assessed as induction of VEGFR2 degradation at 80 uM measured after 72 hrs by Western blot analysis relative to control; assay type: cell-based
Procedure, shortened: (§1)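 EA.hy926 cells were exposed to DMSO vehicle or test compound, then lysed in SDS sample buffer and normalized by BCA protein assay. Equal protein amounts were run on SDS-PAGE and transferred to PVDF. Membranes were blocked in 5% milk/TBS-Tween and probed with anti-VEGFR-2 (1:500), with GAPDH (1:10000) as loading control. Detection used HRP secondary and ECL, with densitometric quantification.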

HEK293 = experiment: Cytotoxicity against HEK293 cells measured after 24 hrs by MTT assay; assay type: cell-based; settings: human, hek293, 24 h
EA.hy 926 [4] = experiment: Induction of apoptosis in human EA.hy 926 cells assessed as late apoptotic cells at 10 uM measured after 72 hrs by Annexin V-FITC/propidium iodide staining based flow cytometry (reference value: 5.34%)
EA.hy 926 [5] = experiment: Cell cycle arrest in human EA.hy 926 cells assessed as accumulation at G1 phase at 1 uM measured after 72 hrs by propidium iodide staining based flow cytometry (reference value: 59.78%); assay type: functional
EA.hy 926 [6] = experiment: Cell cycle arrest in human EA.hy 926 cells assessed as accumulation at S phase at 10 uM measured after 72 hrs by propidium iodide staining based flow cytometry (reference value: 14.39%); assay type: functional
EA.hy 926 [7] = experiment: Induction of apoptosis in human EA.hy 926 cells assessed as necrotic cells at 40 uM measured after 72 hrs by Annexin V-FITC/propidium iodide staining based flow cytometry (reference value: 2.65%); assay type: functional
EA.hy 926 [8] = experiment: Cell cycle arrest in human EA.hy 926 cells assessed as accumulation at S phase at 1 uM measured after 72 hrs by propidium iodide staining based flow cytometry (reference value: 14.39%); assay type: functional
EA.hy 926 [9] = experiment: Induction of apoptosis in human EA.hy 926 cells measured after 72 hrs by Annexin V-FITC/propidium iodide staining based flow cytometry; assay type: functional, cell-based
EA.hy 926 [10] = experiment: Induction of apoptosis in human EA.hy 926 cells assessed as viable cells at 20 uM measured after 72 hrs by Annexin V-FITC/propidium iodide staining based flow cytometry (reference value: 88.6%); assay type: functional; settings: read-out: Activity
EA.hy 926 [11] = experiment: Induction of apoptosis in human EA.hy 926 cells assessed as necrotic cells at 20 uM measured after 72 hrs by Annexin V-FITC/propidium iodide staining based flow cytometry (reference value: 2.65%); assay type: functional
EA.hy 926 [12] = experiment: Induction of apoptosis in human EA.hy 926 cells assessed as early apoptotic cells at 1 uM measured after 72 hrs by Annexin V-FITC/propidium iodide staining based flow cytometry (reference value: 3.4%); assay type: functional
EA.hy 926 [13] = experiment: Induction of apoptosis in human EA.hy 926 cells assessed as early apoptotic cells at 10 uM measured after 72 hrs by Annexin V-FITC/propidium iodide staining based flow cytometry (reference value: 3.4%); assay type: functional
EA.hy 926 [14] = experiment: Cell cycle arrest in human EA.hy 926 cells assessed as accumulation at G2 phase at 1 uM measured after 72 hrs by propidium iodide staining based flow cytometry (reference value: 25.83%); assay type: functional
EA.hy 926 [15] = experiment: Induction of apoptosis in human EA.hy 926 cells assessed as late apoptotic cells at 20 uM measured after 72 hrs by Annexin V-FITC/propidium iodide staining based flow cytometry (reference value: 5.34%)
EA.hy 926 [16] = experiment: Cell cycle arrest in human EA.hy 926 cells assessed as accumulation at G1 phase at 40 uM measured after 72 hrs by propidium iodide staining based flow cytometry (reference value: 59.78%); assay type: functional
EA.hy 926 [17] = experiment: Cell cycle arrest in human EA.hy 926 cells assessed as accumulation at G2 phase at 10 uM measured after 72 hrs by propidium iodide staining based flow cytometry (reference value: 25.83%); assay type: functional
EA.hy 926 [18] = experiment: Cell cycle arrest in human EA.hy 926 cells assessed as accumulation at G2 phase at 0.1 uM measured after 72 hrs by propidium iodide staining based flow cytometry (reference value: 25.83%); assay type: functional
EA.hy 926 [19] = experiment: Induction of apoptosis in human EA.hy 926 cells assessed as viable cells at 1 uM measured after 72 hrs by Annexin V-FITC/propidium iodide staining based flow cytometry (reference value: 88.6%); assay type: functional; settings: read-out: Activity
EA.hy 926 [20] = experiment: Induction of apoptosis in human EA.hy 926 cells assessed as viable cells at 40 uM measured after 72 hrs by Annexin V-FITC/propidium iodide staining based flow cytometry (reference value: 88.6%); assay type: functional; settings: read-out: Activity
EA.hy 926 [21] = experiment: Cell cycle arrest in human EA.hy 926 cells assessed as accumulation at S phase at 40 uM measured after 72 hrs by propidium iodide staining based flow cytometry (reference value: 14.39%); assay type: functional
EA.hy 926 [22] = experiment: Induction of apoptosis in human EA.hy 926 cells assessed as early apoptotic cells at 40 uM measured after 72 hrs by Annexin V-FITC/propidium iodide staining based flow cytometry (reference value: 3.4%); assay type: functional
EA.hy 926 [23] = experiment: Cell cycle arrest in human EA.hy 926 cells assessed as accumulation at G2 phase at 20 uM measured after 72 hrs by propidium iodide staining based flow cytometry (reference value: 25.83%); assay type: functional
EA.hy 926 [24] = experiment: Induction of apoptosis in human EA.hy 926 cells assessed as early apoptotic cells at 0.1 uM measured after 72 hrs by Annexin V-FITC/propidium iodide staining based flow cytometry (reference value: 3.4%); assay type: functional
EA.hy 926 [25] = experiment: Induction of apoptosis in human EA.hy 926 cells assessed as late apoptotic cells at 40 uM measured after 72 hrs by Annexin V-FITC/propidium iodide staining based flow cytometry (reference value: 5.34%)
EA.hy 926 [26] = experiment: Cell cycle arrest in human EA.hy 926 cells assessed as accumulation at S phase at 0.1 uM measured after 72 hrs by propidium iodide staining based flow cytometry (reference value: 14.39%); assay type: functional
[27] = molecular target: T1, von Hippel-Lindau disease tumor suppressor/Vascular endothelial growth factor receptor 2 (Homo sapiens); experiment: Protac activity at VHL/VEGFR2 in human EA.hy 926 cells assessed as induction of VEGFR2 degradation measured after 24 to 72 hrs by Western blot analysis; assay type: cell-based; settings: time 24-72 hrs; procedure, shortened: as §1
EA.hy 926 [28] = experiment: Induction of apoptosis in human EA.hy 926 cells assessed as necrotic cells at 1 uM measured after 72 hrs by Annexin V-FITC/propidium iodide staining based flow cytometry (reference value: 2.65%); assay type: functional
EA.hy 926 [29] = experiment: Cell cycle arrest in human EA.hy 926 cells assessed as accumulation at G2 phase at 40 uM measured after 72 hrs by propidium iodide staining based flow cytometry (reference value: 25.83%); assay type: functional
EA.hy 926 [30] = experiment: Induction of apoptosis in human EA.hy 926 cells assessed as late apoptotic cells at 0.1 uM measured after 72 hrs by Annexin V-FITC/propidium iodide staining based flow cytometry (reference value: 5.34%)
EA.hy 926 [31] = experiment: Induction of apoptosis in human EA.hy 926 cells assessed as late apoptotic cells at 1 uM measured after 72 hrs by Annexin V-FITC/propidium iodide staining based flow cytometry (reference value: 5.34%)
EA.hy 926 [32] = experiment: Induction of apoptosis in human EA.hy 926 cells assessed as viable cells at 0.1 uM measured after 72 hrs by Annexin V-FITC/propidium iodide staining based flow cytometry (reference value: 88.6%); assay type: functional; settings: read-out: Activity
EA.hy 926 [33] = experiment: Cell cycle arrest in human EA.hy 926 cells assessed as accumulation at G1 phase at 0.1 uM measured after 72 hrs by propidium iodide staining based flow cytometry (reference value: 59.78%); assay type: functional
EA.hy 926 [34] = experiment: Cell cycle arrest in human EA.hy 926 cells assessed as accumulation at S phase at 20 uM measured after 72 hrs by propidium iodide staining based flow cytometry (reference value: 14.39%); assay type: functional
EA.hy 926 [35] = experiment: Cell cycle arrest in human EA.hy 926 cells assessed as accumulation at G1 phase at 10 uM measured after 72 hrs by propidium iodide staining based flow cytometry (reference value: 59.78%); assay type: functional
EA.hy 926 [36] = experiment: Induction of apoptosis in human EA.hy 926 cells assessed as early apoptotic cells at 20 uM measured after 72 hrs by Annexin V-FITC/propidium iodide staining based flow cytometry (reference value: 3.4%); assay type: functional
EA.hy 926 [37] = experiment: Induction of apoptosis in human EA.hy 926 cells assessed as necrotic cells at 10 uM measured after 72 hrs by Annexin V-FITC/propidium iodide staining based flow cytometry (reference value: 2.65%); assay type: functional
EA.hy 926 [38] = experiment: Induction of apoptosis in human EA.hy 926 cells assessed as viable cells at 10 uM measured after 72 hrs by Annexin V-FITC/propidium iodide staining based flow cytometry (reference value: 88.6%); assay type: functional; settings: read-out: Activity
[39] = molecular target: T1, von Hippel-Lindau disease tumor suppressor/Vascular endothelial growth factor receptor 2 (Homo sapiens); experiment: Protac activity at VHL/VEGFR2 in human EA.hy 926 cells assessed as induction of VEGFR2 degradation at 40 uM measured after 24 to 48 hrs by Western blot analysis relative to control; assay type: cell-based; settings: time 24-48 hrs; procedure, shortened: as §1
EA.hy 926 [40] = experiment: Induction of apoptosis in human EA.hy 926 cells assessed as necrotic cells at 0.1 uM measured after 72 hrs by Annexin V-FITC/propidium iodide staining based flow cytometry (reference value: 2.65%); assay type: functional
EA.hy 926 [41] = experiment: Cell cycle arrest in human EA.hy 926 cells assessed as accumulation at G1 phase at 20 uM measured after 72 hrs by propidium iodide staining based flow cytometry (reference value: 59.78%); assay type: functional

T1 sequence (P35968 20-1356 limits assumed): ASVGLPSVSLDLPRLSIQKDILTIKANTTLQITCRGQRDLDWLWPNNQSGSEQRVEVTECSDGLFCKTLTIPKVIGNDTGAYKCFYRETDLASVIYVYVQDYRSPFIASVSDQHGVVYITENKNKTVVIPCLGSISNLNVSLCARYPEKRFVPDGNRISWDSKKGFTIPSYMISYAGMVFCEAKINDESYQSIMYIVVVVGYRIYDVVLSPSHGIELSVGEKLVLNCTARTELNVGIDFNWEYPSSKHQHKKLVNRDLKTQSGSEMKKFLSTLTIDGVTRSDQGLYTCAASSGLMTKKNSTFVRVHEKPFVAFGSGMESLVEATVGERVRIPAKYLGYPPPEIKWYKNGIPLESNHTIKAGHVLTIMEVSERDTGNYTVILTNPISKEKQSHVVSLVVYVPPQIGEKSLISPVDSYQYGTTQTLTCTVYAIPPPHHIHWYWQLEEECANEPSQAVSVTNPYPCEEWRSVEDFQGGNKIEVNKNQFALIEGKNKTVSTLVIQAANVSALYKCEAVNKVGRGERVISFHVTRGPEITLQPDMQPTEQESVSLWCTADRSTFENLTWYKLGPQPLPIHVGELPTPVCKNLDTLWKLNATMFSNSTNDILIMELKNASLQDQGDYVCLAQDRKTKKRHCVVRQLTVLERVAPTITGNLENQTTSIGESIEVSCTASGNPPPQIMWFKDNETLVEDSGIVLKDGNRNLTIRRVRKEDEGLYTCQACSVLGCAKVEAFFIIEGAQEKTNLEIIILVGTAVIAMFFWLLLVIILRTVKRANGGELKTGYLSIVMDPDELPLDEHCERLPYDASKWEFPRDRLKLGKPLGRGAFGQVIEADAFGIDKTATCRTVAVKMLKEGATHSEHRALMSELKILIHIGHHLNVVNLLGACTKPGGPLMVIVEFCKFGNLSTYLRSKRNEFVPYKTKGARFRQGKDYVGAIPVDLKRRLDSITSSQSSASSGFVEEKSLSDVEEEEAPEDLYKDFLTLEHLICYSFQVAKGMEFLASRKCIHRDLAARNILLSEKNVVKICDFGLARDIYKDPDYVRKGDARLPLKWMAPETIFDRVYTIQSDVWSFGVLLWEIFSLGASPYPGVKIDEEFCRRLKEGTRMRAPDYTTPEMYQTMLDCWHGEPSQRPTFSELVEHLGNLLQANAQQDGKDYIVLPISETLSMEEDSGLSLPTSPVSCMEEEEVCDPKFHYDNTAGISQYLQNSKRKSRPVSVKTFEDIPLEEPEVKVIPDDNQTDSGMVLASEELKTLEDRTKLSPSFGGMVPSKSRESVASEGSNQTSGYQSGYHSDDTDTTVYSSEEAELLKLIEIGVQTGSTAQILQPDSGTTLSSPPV
T1 sequence (P40337 whole entry partner): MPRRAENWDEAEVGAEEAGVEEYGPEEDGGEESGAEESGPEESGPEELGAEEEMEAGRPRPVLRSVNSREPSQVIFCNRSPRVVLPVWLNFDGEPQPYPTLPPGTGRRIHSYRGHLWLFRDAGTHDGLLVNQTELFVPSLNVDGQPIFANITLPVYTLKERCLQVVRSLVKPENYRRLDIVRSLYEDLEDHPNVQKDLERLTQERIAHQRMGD
Sequence of Vascular endothelial growth factor receptor 2 (P35968 whole entry): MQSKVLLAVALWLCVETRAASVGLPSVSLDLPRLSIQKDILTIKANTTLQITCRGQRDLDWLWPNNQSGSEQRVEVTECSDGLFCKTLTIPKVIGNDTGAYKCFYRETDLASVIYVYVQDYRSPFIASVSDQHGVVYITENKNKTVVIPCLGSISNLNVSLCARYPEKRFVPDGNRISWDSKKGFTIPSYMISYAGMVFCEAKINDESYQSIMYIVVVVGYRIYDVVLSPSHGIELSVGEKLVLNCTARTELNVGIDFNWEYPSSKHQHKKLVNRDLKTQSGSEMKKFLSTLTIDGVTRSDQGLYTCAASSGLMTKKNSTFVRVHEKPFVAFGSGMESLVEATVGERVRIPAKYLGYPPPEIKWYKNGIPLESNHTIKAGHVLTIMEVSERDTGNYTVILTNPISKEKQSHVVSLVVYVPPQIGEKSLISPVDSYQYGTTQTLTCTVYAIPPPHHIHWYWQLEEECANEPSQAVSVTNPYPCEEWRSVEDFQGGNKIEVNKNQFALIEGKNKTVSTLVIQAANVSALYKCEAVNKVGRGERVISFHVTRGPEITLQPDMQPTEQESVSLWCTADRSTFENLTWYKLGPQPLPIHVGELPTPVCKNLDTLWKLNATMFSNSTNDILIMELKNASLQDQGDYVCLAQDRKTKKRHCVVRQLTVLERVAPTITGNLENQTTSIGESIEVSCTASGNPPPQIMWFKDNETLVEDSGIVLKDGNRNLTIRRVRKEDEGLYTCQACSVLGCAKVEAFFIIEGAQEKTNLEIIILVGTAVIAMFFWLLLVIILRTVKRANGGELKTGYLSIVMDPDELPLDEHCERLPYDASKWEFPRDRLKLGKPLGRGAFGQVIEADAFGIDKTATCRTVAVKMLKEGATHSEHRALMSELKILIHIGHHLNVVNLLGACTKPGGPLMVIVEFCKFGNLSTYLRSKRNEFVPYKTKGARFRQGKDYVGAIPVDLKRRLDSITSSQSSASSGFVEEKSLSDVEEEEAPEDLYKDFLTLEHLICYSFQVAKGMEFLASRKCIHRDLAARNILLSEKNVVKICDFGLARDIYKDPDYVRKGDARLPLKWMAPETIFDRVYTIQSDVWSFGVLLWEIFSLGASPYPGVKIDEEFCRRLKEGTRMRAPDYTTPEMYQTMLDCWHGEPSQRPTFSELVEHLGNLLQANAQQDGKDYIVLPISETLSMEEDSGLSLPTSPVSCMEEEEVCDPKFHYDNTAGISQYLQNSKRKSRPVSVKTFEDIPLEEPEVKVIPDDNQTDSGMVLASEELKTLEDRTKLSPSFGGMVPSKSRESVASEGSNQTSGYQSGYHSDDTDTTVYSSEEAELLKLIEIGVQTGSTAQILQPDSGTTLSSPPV

In the case of `CC(C)c1cccc(NC(=O)Nc2cccc(-c3cccc4[nH]nc(N)c34)c2)c1`, the IC50 (EA.hy 926 [1]) is reported as 51.6 µM.
With `Cc1ncsc1-c1ccc(CNC(=O)[C@@H]2C[C@@H](O)CN2C(=O)[C@@H](NC(=O)CCCCCCCCCCC(=O)n2nc(N)c3c(-c4cccc(NC(=O)Nc5cccc(C(C)C)c5)c4)cccc32)C(C)(C)C)cc1` the IC50 [2] was 0.208 µM, the Activity [3] was 70% and the Activity (HEK293) was “Non-Toxic”. The IC50 (EA.hy 926 [1]) was 32.8 µM.
With `Cc1ccc(F)c(NC(=O)Nc2ccc(-c3cccc4c3c(N)nn4C(=O)CCCCCCCCCCC(=O)N[C@H](C(=O)N3C[C@H](O)C[C@H]3C(=O)NCc3ccc(-c4scnc4C)cc3)C(C)(C)C)cc2)c1` the “late apoptotic cells %” value (EA.hy 926 [4]) was 15.6%, the Activity (EA.hy 926 [5]) was 59.22% and the Activity (EA.hy 926 [6]) was 15.36%. For the same molecule, the Activity (EA.hy 926 [7]) was 0.59%, the Activity (EA.hy 926 [8]) was 14.99% and the Activity (EA.hy 926 [9]) was “Dose-dependent effect”. It also gave a viability at 20 µM (EA.hy 926 [10]) of 31.5%, an Activity (EA.hy 926 [11]) of 1.72% and an Activity (EA.hy 926 [12]) of 5.96%. The Activity (EA.hy 926 [13]) was 12.1%, the IC50 [2] was 0.209 µM and the Activity (EA.hy 926 [14]) was 25.79%. The “late apoptotic cells %” value (EA.hy 926 [15]) was 48.7%, the Activity (EA.hy 926 [16]) was 25.98% and the Activity (EA.hy 926 [17]) was 24.49%. It also gave an Activity (EA.hy 926 [18]) of 23.48%, a viability at 1 µM (EA.hy 926 [19]) of 81.6% and a viability at 40 µM (EA.hy 926 [20]) of 8.82%. The Activity (EA.hy 926 [21]) was 43.62%, the Activity (EA.hy 926 [22]) was 26.4% and the Activity (EA.hy 926 [23]) was 24.92%. The Activity (EA.hy 926 [24]) was 4.21%, the “late apoptotic cells %” value (EA.hy 926 [25]) was 64.2% and the Activity (EA.hy 926 [26]) was 17.63%. For the same molecule, the Activity [27] was “Dose-dependent effect”, the Activity (EA.hy 926 [28]) was 4.12% and the Activity (EA.hy 926 [29]) was 30.4%. The “late apoptotic cells %” value (EA.hy 926 [30]) was 6.94%, the “late apoptotic cells %” value (EA.hy 926 [31]) was 8.32% and the viability at 0.1 µM (EA.hy 926 [32]) was 86.7%. The Activity (EA.hy 926 [33]) was 58.89%, the Activity (EA.hy 926 [34]) was 34.38% and the Activity (EA.hy 926 [35]) was 60.14%. For the same molecule, the Activity (EA.hy 926 [36]) was 18.2%, the Activity (EA.hy 926 [37]) was 2.15% and the Activity (HEK293) was “Non-Toxic”. For the same molecule, the viability at 10 µM (EA.hy 926 [38]) was 70.2%, the IC50 (EA.hy 926 [1]) was 38.6 µM and the Activity [39] was 60%. It also gave an Activity (EA.hy 926 [40]) of 2.16% and an Activity (EA.hy 926 [41]) of 40.7%.
`Cc1ncsc1-c1ccc(CNC(=O)[C@@H]2C[C@@H](O)CN2C(=O)[C@@H](NC(=O)CCCCCCCCCCCCCCC(=O)n2nc(N)c3c(-c4cccc(NC(=O)Nc5cccc(C(C)C)c5)c4)cccc32)C(C)(C)C)cc1` was tested, and the IC50 [2] was greater than 1 µM, the Activity (HEK293) was “Non-Toxic” and the IC50 (EA.hy 926 [1]) was greater than 100 µM.
